Here are results for 21 compounds from ChEMBL document CHEMBL1134386, “Cardioselective K(ATP) channel blockers derived from a new series of m-anisamidoethylbenzenesulfonylthioureas” (J Med Chem, 2001).

Broadly, the inhibition is the relative decrease from the control value, in per cent.

For the first assay, the target named is T1, Sulfonylurea receptor 1, Kir6.2 (Homo sapiens) (UniProt Q14654+Q09428). The assay can be described thus: Antiarrhythmic effect in hSUR1/hKir6.2 (pancreatic KATP channel) transfected in CHO cells at a dose of 1 uM. It is filed as functional, cell-based. The settings on record: at 1 µM. An outline of the steps: (§1)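 CHO cells stably expressing SUR1/Kir6.2, seeded the day before and washed three times in PBS. Loaded with voltage dye DiBAC4(3), added as a 10 µM solution, with diazoxide, added as a 400 µM solution, both in PBS; 30 min at 37 °C. Compound added after 4 min of baseline. Fluorescence read with 488 nm excitation every 20 s for 20 min. Mean of at least four experiments.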
For the compound `CN/C(S)=N/S(=O)(=O)c1cc2c(cc1OC)OCCC2CNC(=O)c1cc(Cl)ccc1OC` (single isomer, unassigned; (+)), the inhibition is 3.6%.

`CN/C(S)=N/S(=O)(=O)c1cccc(CCNC(=O)c2cc(Cl)ccc2OC)c1`: the inhibition was determined as 1.9%.

On to `CN/C(S)=N/S(=O)(=O)c1cc2c(cc1OC)OCCC2CNC(=O)c1cc(Cl)ccc1OC` (single isomer, unassigned; (-)), for which the inhibition was found to be 63%.

For `CN/C(S)=N/S(=O)(=O)c1cc(CCNC(=O)c2cc(Cl)ccc2OC)ccc1-c1ccccn1`, the inhibition was found to be 24.4%.

Consider `CNC(=S)NS(=O)(=O)c1cc(CCNC(=O)c2cc(Cl)ccc2OC)ccc1OC`, for which the inhibition was 24.3%.

Take `CNC(=O)NS(=O)(=O)c1cc2c(cc1OC)OCCC2CNC(=O)c1cc(Cl)ccc1OC` (single isomer, unassigned; (+)): the inhibition is 1%.

As for `COc1ccc(Cl)cc1C(=O)NCCc1ccc(OC)c(S(=O)(=O)NC(=O)NC2CCCCC2)c1`, the inhibition worked out at 92.8%.

Take `CCCc1ccc(CCNC(=O)c2cc(Cl)ccc2OC)cc1S(=O)(=O)/N=C(\S)NC`: the inhibition is 41.5%.

Consider `CNC(=O)NS(=O)(=O)c1cc(CCNC(=O)c2cc(Cl)ccc2OC)c(OC)cc1OC`, for which the inhibition turned out to be 2.8%.

As to `CN/C(S)=N/S(=O)(=O)c1cc(CCNC(=O)c2cc(Cl)ccc2OC)ccc1OC(C)C`, the inhibition came out at 27.4%.

Take `CN/C(S)=N/S(=O)(=O)c1cc(CCNC(=O)c2cc(Cl)ccc2OC)ccc1-c1cccnc1`: the inhibition was 10.2%.

Consider `CN/C(S)=N/S(=O)(=O)c1cc(CCNC(=O)c2cc(Cl)ccc2OC)ccc1OC(F)(F)F`, for which the inhibition amounted to 6%.

In the case of `COc1ccc(Cl)cc1C(=O)NCCc1ccc(OC)c(S(=O)(=O)/N=C(/N)S)c1`, the inhibition came to 11.2%.

Regarding `CN/C(S)=N/S(=O)(=O)c1cc(CCNC(=O)c2cc(Cl)ccc2OC)ccc1OCCOCCOC`, the inhibition came to 45.5%.

Take `COc1ccc(Cl)cc1C(=O)NCCc1ccc(OC)c(S(=O)(=O)/N=C(\S)NC2CCCCC2)c1`: the inhibition is 87.6%.

Regarding `CNC(=O)NS(=O)(=O)c1ccc(CCNC(=O)c2cc(Cl)ccc2OC)cc1`, the inhibition is 62.8%.

Turning to `CN/C(S)=N/S(=O)(=O)c1cc(CCNC(=O)c2cc(Cl)ccc2OC)ccc1[S+](C)[O-]` (configuration not stated), the inhibition came to 2.4%.

Regarding `CN/C(S)=N/S(=O)(=O)c1cc(CCNC(=O)c2cc(Cl)ccc2OC)ccc1F`, the inhibition was -1.3%.

For the compound `C=CCOc1ccc(CCNC(=O)c2cc(Cl)ccc2OC)cc1S(=O)(=O)/N=C(\S)NC`, the inhibition was 31.8%.

For `CN/C(S)=N/S(=O)(=O)c1cc(CCNC(=O)c2cc(Cl)ccc2OC)ccc1S(C)(=O)=O`, the inhibition is 1.1%.

The target of the next assay is T1, Sulfonylurea receptor 1, Kir6.2 (Homo sapiens). As to the kind of experiment: Antiarrhythmic effect in hSUR1/hKir6.2 (pancreatic KATP channel) transfected in CHO cells at a dose of 10 uM. It is filed as functional, cell-based. The settings on record: at 10 µM. An outline of the steps: as §1
As for `CN/C(S)=N/S(=O)(=O)c1cc2c(cc1OC)OCCC2CNC(=O)c1cc(Cl)ccc1OC` (single isomer, unassigned; (+)), the inhibition was 70.7%.

Take `CN/C(S)=N/S(=O)(=O)c1cccc(CCNC(=O)c2cc(Cl)ccc2OC)c1`: the inhibition was found to be 52.7%.

Take `CN/C(S)=N/S(=O)(=O)c1cc2c(cc1OC)OCCC2CNC(=O)c1cc(Cl)ccc1OC` (single isomer, unassigned; (-)): the inhibition was determined as 75.7%.

Regarding `CN/C(S)=N/S(=O)(=O)c1cc(CCNC(=O)c2cc(Cl)ccc2OC)ccc1-c1ccccn1`, the inhibition was determined as 91.4%.

Regarding `CNC(=S)NS(=O)(=O)c1cc(CCNC(=O)c2cc(Cl)ccc2OC)ccc1OC`, the inhibition turned out to be 83.8%.

As for `CNC(=O)NS(=O)(=O)c1cc2c(cc1OC)OCCC2CNC(=O)c1cc(Cl)ccc1OC` (single isomer, unassigned; (+)), the inhibition turned out to be 0.3%.

Regarding `COc1ccc(Cl)cc1C(=O)NCCc1ccc(OC)c(S(=O)(=O)NC(=O)NC2CCCCC2)c1`, the inhibition is 81.7%.

Consider `CCCc1ccc(CCNC(=O)c2cc(Cl)ccc2OC)cc1S(=O)(=O)/N=C(\S)NC`, for which the inhibition was found to be 97.1%.

As to `CNC(=O)NS(=O)(=O)c1cc(CCNC(=O)c2cc(Cl)ccc2OC)c(OC)cc1OC`, the inhibition is 13.5%.

Take `CN/C(S)=N/S(=O)(=O)c1cc(CCNC(=O)c2cc(Cl)ccc2OC)ccc1OC(C)C`: the inhibition was 81.1%.

Consider `CN/C(S)=N/S(=O)(=O)c1cc(CCNC(=O)c2cc(Cl)ccc2OC)ccc1-c1cccnc1`, for which the inhibition was determined as 62.3%.

Regarding `CN/C(S)=N/S(=O)(=O)c1cc(CCNC(=O)c2cc(Cl)ccc2OC)ccc1OC(F)(F)F`, the inhibition amounted to 64.9%.

Consider `COc1ccc(Cl)cc1C(=O)NCCc1ccc(OC)c(S(=O)(=O)/N=C(/N)S)c1`, for which the inhibition was 64.7%.

Take `CN/C(S)=N/S(=O)(=O)c1cc(CCNC(=O)c2cc(Cl)ccc2OC)ccc1OCCOCCOC`: the inhibition was determined as 96.4%.

For `COc1ccc(Cl)cc1C(=O)NCCc1ccc(OC)c(S(=O)(=O)/N=C(\S)NC2CCCCC2)c1`, the inhibition came out at 122%.

As for `CNC(=O)NS(=O)(=O)c1ccc(CCNC(=O)c2cc(Cl)ccc2OC)cc1`, the inhibition was found to be 86.3%.

For `CN/C(S)=N/S(=O)(=O)c1cc(CCNC(=O)c2cc(Cl)ccc2OC)ccc1[S+](C)[O-]` (configuration not stated), the inhibition turned out to be 17.6%.

Regarding `CN/C(S)=N/S(=O)(=O)c1cc(CCNC(=O)c2cc(Cl)ccc2OC)ccc1F`, the inhibition was 18.1%.

With `C=CCOc1ccc(CCNC(=O)c2cc(Cl)ccc2OC)cc1S(=O)(=O)/N=C(\S)NC`, the inhibition was 94%.

Turning to `CN/C(S)=N/S(=O)(=O)c1cc(CCNC(=O)c2cc(Cl)ccc2OC)ccc1S(C)(=O)=O`, the inhibition stood at 16.4%.

Another assay shares this target. The assay can be described thus: Antiarrhythmic effect in hSUR1/hKir6.2 (pancreatic KATP channel) transfected in CHO cells at a dose of 0.1 uM. Type of assay: functional, cell-based. Conditions: at 0.1 µM. Summed up:
as §1
As for `CN/C(S)=N/S(=O)(=O)c1cc2c(cc1OC)OCCC2CNC(=O)c1cc(Cl)ccc1OC` (single isomer, unassigned; (+)), the inhibition was -3.9%.

`CN/C(S)=N/S(=O)(=O)c1cccc(CCNC(=O)c2cc(Cl)ccc2OC)c1`: the inhibition is -4.1%.

Take `CN/C(S)=N/S(=O)(=O)c1cc2c(cc1OC)OCCC2CNC(=O)c1cc(Cl)ccc1OC` (single isomer, unassigned; (-)): the inhibition amounted to 6.8%.

Regarding `CN/C(S)=N/S(=O)(=O)c1cc(CCNC(=O)c2cc(Cl)ccc2OC)ccc1-c1ccccn1`, the inhibition stood at 6.6%.

On to `CNC(=S)NS(=O)(=O)c1cc(CCNC(=O)c2cc(Cl)ccc2OC)ccc1OC`, for which the inhibition amounted to 5%.

For the compound `CNC(=O)NS(=O)(=O)c1cc2c(cc1OC)OCCC2CNC(=O)c1cc(Cl)ccc1OC` (single isomer, unassigned; (+)), the inhibition turned out to be 2%.

For the compound `COc1ccc(Cl)cc1C(=O)NCCc1ccc(OC)c(S(=O)(=O)NC(=O)NC2CCCCC2)c1`, the inhibition came to 65.5%.

Turning to `CCCc1ccc(CCNC(=O)c2cc(Cl)ccc2OC)cc1S(=O)(=O)/N=C(\S)NC`, the inhibition was found to be 2.3%.

On to `CNC(=O)NS(=O)(=O)c1cc(CCNC(=O)c2cc(Cl)ccc2OC)c(OC)cc1OC`, for which the inhibition is -0.6%.

For `CN/C(S)=N/S(=O)(=O)c1cc(CCNC(=O)c2cc(Cl)ccc2OC)ccc1OC(C)C`, the inhibition is -4.7%.

`CN/C(S)=N/S(=O)(=O)c1cc(CCNC(=O)c2cc(Cl)ccc2OC)ccc1-c1cccnc1`: the inhibition amounted to 4.4%.

On to `CN/C(S)=N/S(=O)(=O)c1cc(CCNC(=O)c2cc(Cl)ccc2OC)ccc1OC(F)(F)F`, for which the inhibition was determined as 0.8%.

In the case of `COc1ccc(Cl)cc1C(=O)NCCc1ccc(OC)c(S(=O)(=O)/N=C(/N)S)c1`, the inhibition was 1.6%.

For the compound `CN/C(S)=N/S(=O)(=O)c1cc(CCNC(=O)c2cc(Cl)ccc2OC)ccc1OCCOCCOC`, the inhibition stood at 1%.

Consider `COc1ccc(Cl)cc1C(=O)NCCc1ccc(OC)c(S(=O)(=O)/N=C(\S)NC2CCCCC2)c1`, for which the inhibition stood at 20.5%.

`CNC(=O)NS(=O)(=O)c1ccc(CCNC(=O)c2cc(Cl)ccc2OC)cc1`: the inhibition is -0.7%.

`CN/C(S)=N/S(=O)(=O)c1cc(CCNC(=O)c2cc(Cl)ccc2OC)ccc1[S+](C)[O-]` (configuration not stated): the inhibition is 1.9%.

On to `CN/C(S)=N/S(=O)(=O)c1cc(CCNC(=O)c2cc(Cl)ccc2OC)ccc1F`, for which the inhibition is -3.9%.

As for `C=CCOc1ccc(CCNC(=O)c2cc(Cl)ccc2OC)cc1S(=O)(=O)/N=C(\S)NC`, the inhibition turned out to be 1.7%.

`CN/C(S)=N/S(=O)(=O)c1cc(CCNC(=O)c2cc(Cl)ccc2OC)ccc1S(C)(=O)=O`: the inhibition came out at 1.8%.

Another assay has the same target. The assay can be described thus: Antiarrhythmic effect in hSUR1/hKir6.2 (pancreatic KATP channel) transfected in CHO cells at 3 nM. It is filed as functional, cell-based.
Conditions: not given
An outline of the steps: (§2)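 CHO cells stably expressing SUR1/Kir6.2, seeded the day before and washed three times with PBS. Loaded with DiBAC4(3) plus diazoxide in PBS for 30 min at 37 °C. Membrane-potential fluorescence read with 488 nm excitation; compound added at 4 min, then readings every 20 s for 20 min. Mean of at least four experiments.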
Regarding `COc1ccc(Cl)cc1C(=O)NCCc1ccc(S(=O)(=O)NC(=O)NC2CCCCC2)cc1`, the inhibition came out at 73.3%.

Another assay has the same target. The assay can be described thus: Antiarrhythmic effect in hSUR1/hKir6.2 (pancreatic KATP channel) transfected in CHO cells at 1 nM.
Conditions: not given
It is filed as functional, cell-based. Summed up: as §2
On to `COc1ccc(Cl)cc1C(=O)NCCc1ccc(S(=O)(=O)NC(=O)NC2CCCCC2)cc1`, for which the inhibition was found to be 24%.
